Screening data (PubChem BioAssay)
pPAFAH inh: inhibitors of human plasma PAF acetylhydrolase (pPAFAH); Q13093; recombinant pPAFAH, FP-rhodamine probe fluorescence polarization; inhibition, % at 3.39 µM; 330,000 tested, 1.5% active; AID 463082;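 active = inhibition above the mean inhibition across the screen plus 3 SD, cut at about 25% in these data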;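 note: inhibitors block binding of the rhodamine activity-based probe so polarization drops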
Target sequence (Q13093 whole entry, looked up): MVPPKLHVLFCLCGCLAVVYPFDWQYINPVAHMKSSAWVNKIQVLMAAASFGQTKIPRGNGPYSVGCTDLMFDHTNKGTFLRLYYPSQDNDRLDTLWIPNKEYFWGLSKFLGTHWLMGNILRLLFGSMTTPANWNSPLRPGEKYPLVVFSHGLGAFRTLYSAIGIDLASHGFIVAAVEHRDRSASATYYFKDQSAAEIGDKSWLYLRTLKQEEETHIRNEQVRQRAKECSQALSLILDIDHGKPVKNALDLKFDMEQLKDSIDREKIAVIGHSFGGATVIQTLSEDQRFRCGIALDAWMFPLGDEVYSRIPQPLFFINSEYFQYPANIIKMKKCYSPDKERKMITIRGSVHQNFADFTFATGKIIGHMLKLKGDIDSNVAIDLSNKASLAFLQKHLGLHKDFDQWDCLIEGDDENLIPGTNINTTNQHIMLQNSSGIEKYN
PAFAH1B2 inh: PAFAH1B2 (human) inhibition. recombinant PAFAH1B2, FP-rhodamine activity probe, fluorescence polarization. inhibition, % at 3.39 µM. 340,000 tested, 1.2% active. AID 492953;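 active = inhibition above the mean of all tested compounds plus 3 SD, cut at about 24% in these data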
HTRA1 inh: inhibitors of human serine peptidase HTRA1; AID 504803; inhibition, % at 5.96 µM; recombinant HTRA1, FP-rhodamine activity-based probe, fluorescence polarization; Q92743; 340,000 tested, 0.5% active; in the data active = inhibition above about 36%
PAFAH1B3 inh: PAFAH1B3 (human) inhibition; 340,000 tested, 0.28% active; inhibition, % at 3.39 µM; Q15102; recombinant PAFAH1B3, FP-rhodamine probe, fluorescence polarization; AID 492972;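 active = inhibition above the screen-wide average of all tested compounds plus 3 SD, cut at about 25% in these data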
PAFAH2 FP inh: inhibitors of human PAFAH2; Q99487; recombinant PAFAH2, FP-rhodamine activity probe, fluorescence polarization; inhibition, % at 3.39 µM; 340,000 tested, 0.99% active; AID 492956;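 active = inhibition above the mean over all tested compounds plus 3 SD, cut at about 30% in these data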;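 note: inhibitors block probe labeling of enzyme so polarization drops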
mABHD4 FP: ABHD4 (mouse) inhibition, primary FP screen | 370,000 tested, 0.54% active | AID 720543 | purified mABHD4, FP-Rh probe fluorescence polarization | inhibition, % at 8.92 µM | Q8VD66;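 active = inhibition exceeding the mean over every tested compound plus 3 SD, cut at about 30% in these data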
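Assay system: wild-type mouse ABHD4 protein; compound: single nominal dose of 8.92 µM, 0.89% DMSO final; schedule: 45 min + 60 min at 25 °C; measured by: FP readout, ex 525 nm / em 598 nm; evaluation: % inhibition of FP-Rh probe binding versus controls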
Hits are given with their value; . = inactive; / = no result given. Only some compounds are listed: those with a hit (about 2.8% of all), similar ones and a draw of the others.

SMILES	pPAFAH inh	PAFAH1B2 inh	HTRA1 inh	PAFAH1B3 inh	PAFAH2 FP inh	mABHD4 FP
Cc1nc(N)sc1-c1csc(Nc2ccccn2)n1	/	.	.	.	.	.
O=C(CSc1ccc(Cl)cc1)c1ccco1	29.1	.	.	.	.	/
O=C1CC(c2ccco2)Sc2ccccc2N1 (configuration not stated)	.	.	.	.	.	.
O=S(=O)(c1ccc(Cl)cc1)N1CCN(Cc2ccncc2)CC1	.	24	.	.	.	.
Cc1ccc(CSCCNS(=O)(=O)c2ccc(C)cc2)cc1	.	25	.	.	.	.
Cc1ccc(S(=O)(=O)NNC(=O)c2cnn(-c3ccccc3)c2-n2cccc2)cc1	.	28	.	.	.	.
Oc1cccc(NC(=S)N=Nc2c(O)[nH]c3ccc(Br)cc23)c1	28.4	.	.	.	.	.
C[C@H]1CN(C(=O)OC(C)(C)C)CCN1c1ccc(N2CCS(=O)(=O)CC2)c(C#N)c1	/	/	/	/	/	.
CCOC(=O)Cn1c(=O)oc2cc(S(=O)(=O)Nc3cccc(C)c3)ccc21	26	.	.	.	.	.
Cc1ccc(CCNS(=O)(=O)c2ccc3c(c2)C(C)(C)C(=O)N3C)cc1	25.2	.	.	.	.	.
O=C(c1cc(-c2ccco2)on1)N1CCc2ccccc2C1	30	.	.	.	.	.
O=C(NNC(=O)c1cccnc1)NC1CCCCC1	.	.	.	.	.	.
O=C1N[C@H](Cc2ccccc2)COC(=O)[C@@H](Cc2ccc(F)cc2)CC/C=C/C[C@H]1CC(=O)N(CCO)Cc1ccccc1	28.9	.	.	.	.	.
COCC(=O)Nc1ccc(S(=O)(=O)Nc2onc(C)c2C)cc1	/	/	.	/	/	.
S=C1NCN(CCc2ccccc2)CN1Cc1ccccc1	.	26	.	.	.	.
O=C1C(Cl)=C(NCc2ccco2)C(=O)c2ccccc21	/	.	.	.	.	.
O=c1[nH]c(SCc2ccc(OC(F)(F)F)cc2)nc2c1CCC2	/	/	/	/	/	.
CC(C)NC(=O)CC1C(=O)NCCN1CC(c1ccccc1)c1ccccc1 (configuration not stated)	28.6	.	.	.	.	.
CCCCc1cc(=O)oc2cc(C)c(CN3CCCC3)c(O)c12	30	.	.	.	.	.
Clc1ccc2nc(CNc3nc(N4CCOCC4)nc4c3ncn4-c3ccsc3)[nH]c2c1	/	/	/	/	/	.
CCN1CC=C2C(C#N)=C(N)C(C#N)(C#N)C(CCc3ccccc3)C2C1 (configuration not stated)	25	26	.	.	.	34
COC(=O)[C@H](C)NC(=O)[C@@H]1CC=C[C@@H]2CCN(CCc3ccccc3)C(=O)[C@@H]21	/	/	/	/	/	.
CN(C)S(=O)(=O)c1cccc(NC(=O)COC(=O)CCC(=O)c2cccs2)c1	.	.	.	.	.	.
O=S(=O)(c1ccc(Cl)cc1)N1CCN2CCCC2C1 (configuration not stated)	.	27	.	.	.	.
CN1CCCN(S(=O)(=O)c2ccc3c(c2)n(C)c(=O)c(=O)n3C)CC1	/	/	/	/	/	.
SMILES	pPAFAH inh	PAFAH1B2 inh	HTRA1 inh	PAFAH1B3 inh	PAFAH2 FP inh	mABHD4 FP
Cc1cccc(NCc2ccc(O)c3ncccc23)c1	.	.	.	.	.	.
CN1C(=O)C(C)(C)c2cc(S(=O)(=O)NCCc3ccc(Cl)cc3)ccc21	29.8	24.3	.	.	.	.
Cc1ccc(S(=O)(=O)CCC(=O)OCC(=O)N2c3ccccc3NC(=O)C2(C)C)cc1	.	30	.	.	.	.
CC(C)(C)c1ccc(C#C[C@@H]2C=C[C@H]3OC(=O)CC/C=C/CCC(=O)OC[C@H]3O2)cc1	/	/	/	/	/	.
Cc1ccc(S(=O)(=O)NCCCNS(=O)(=O)c2ccc(C)cc2)cc1	26	.	.	.	.	.
O=C(/C=C/c1ccccc1[N+](=O)[O-])OCC(=O)c1ccccc1	25	.	.	.	.	.
COc1ccc(S(=O)(=O)Oc2cccc(/C=N/N=C3/NC(=O)C(CC(=O)O)S3)c2)cc1 (configuration not stated)	.	28.4	.	.	.	.
CCC(=O)Nc1c(S(=O)(=O)c2ccccc2)c2nc3ccccc3nc2n1C(C)c1ccccc1 (configuration not stated)	.	.	.	.	.	.
Cc1cc(C)c(NS(=O)(=O)c2c(C(=O)N3CCOCC3)c(C)n(C)c2C)c(C)c1	29	.	.	.	.	.
Cc1ccc(CSCc2ccc(C(=O)O)o2)cc1	.	29.4	.	.	.	.
CCCCC(=O)OCC(=O)C1(O)Cc2c(O)c3c(c(O)c2C(OC2CC(NC(=O)C(F)(F)F)C(O)C(C)O2)C1)C(=O)c1c(OC)cccc1C3=O (configuration not stated)	/	.	.	.	.	.
CCn1c(SCC(=O)NN=Cc2cccc(OCc3ccccc3)c2)nnc1-c1ccc(OC)c(OC)c1	/	/	/	/	/	.
CCn1c(SCC(=O)N(C)C)nc2cc(S(=O)(=O)N3CCOCC3)ccc21	.	78	.	.	.	.
COc1ccc(-c2[nH]c(-c3ccc(SC)cc3)nc2SCC(=O)Nc2nccs2)cc1	.	27	.	.	.	.
Cc1ccc(NC(=O)COC(=O)Cn2cnc3ccccc32)cc1S(=O)(=O)N(C)C	.	.	.	.	.	.
O=C1NC(=Nc2ccccc2)SC1Cc1cccc(Cl)c1Cl (configuration not stated)	29	.	.	.	.	.
CN1CCCN(C(=O)CSc2nnc(-c3cccnc3)n2C2CCCCC2)CC1	/	/	/	/	/	.
CCOc1ccc(CCNC(=O)CS(=O)Cc2nc(-c3ccc(C)cc3)oc2C)cc1OCC (configuration not stated)	.	.	.	.	.	.
O=C(O/N=C1/CCCc2occc21)c1ccc(Cl)cc1Cl	.	34	.	.	.	.
CCc1c(-c2cccc(F)c2)ncn1CCc1ccccc1OC	/	/	/	/	/	.
CO/N=C(/CS(=O)Cc1ccc(Cl)cc1)c1ccc(Cl)cc1 (configuration not stated)	26.9	.	.	.	.	.
CCOC(=O)C1CCN(C(=O)CSc2ccc(Cl)cc2)CC1	.	.	.	.	.	.
N=C1/C(=C\c2ccc(-c3ccc(C(=O)O)cc3)o2)C(=O)N=C2SC=C(c3ccccc3)N12	/	27.9	.	.	33.6	.
Cc1ccc(CCNS(=O)(=O)c2ccc(C)cc2)cc1	.	26	.	.	.	.
CCOc1cccc(=O)c2c(C)n(Cc3ccccc3)c(C)c12	27	.	.	.	.	.
Cc1nnc(SCC(=O)Nc2nc(-c3ccc(F)cc3)cs2)[nH]c1=O	.	30	.	.	.	.
O=C(C1CCCN1S(=O)(=O)c1ccc([N+](=O)[O-])cc1)N1CCN(c2ccccc2)CC1 (configuration not stated)	/	/	/	/	/	.
CC(C)(C)N1Cc2nnn(Cc3ccccc3)c2-c2cc(N3CCCCC3)ccc2S1(=O)=O	/	/	/	/	/	.
O=C(c1ccccc1)c1ccc(N2CCOCC2)cc1	/	.	.	.	.	.
